Assay results gathered from unrelated publications.
Protocols differ between the studies behind these lines.
Effect on: cell growth or viability

For `C=CC(=O)N1CCN(c2nc(=O)n(-c3c(C)ccnc3C(C)C)c3nc(-c4c(O)cccc4F)c(F)cc23)[C@@H](C)C1`, the IC50 was 132 nM (SW1463; ATP luminescence).
With `Cc1ccc2c(-c3cc4c(CNCc5cccnc5)cnc(C)c4o3)cc(=O)oc2c1C` the IC50 was 43900 nM (NCI-H1975; MTT; 72 h).
With `Cc1sc2c(c1C)C(c1ccc(Cl)cc1)=N[C@@H](CC(=O)NCCCCCCCCNC(=O)COc1cccc3c1C(=O)N(C1CCC(=O)NC1=O)C3=O)c1nnc(C)n1-2` (stereo partly drawn) the IC50 was 35 nM (SET-2; ATP luminescence).
For `CC(C)c1ccccc1[C@@H]1CCCN1C1CC2(CCN(c3ccc(C(=O)NS(=O)(=O)c4ccc(NC[C@H]5CC[C@](C)(O)CC5)c([N+](=O)[O-])c4)c(Oc4cnc5[nH]ccc5c4)c3)CC2)C1`, the IC50 was 183 nM (Rec1; ATP luminescence; 48 h).
`NC(=O)COc1ccc(C(=O)C(Cl)Cl)cc1[N+](=O)[O-]` has an inhibition of 26.3% (NCI-H1975; MTT; 2.5 µM).
`C=C(F)C(=O)N1CCN(c2nc(OC[C@@H]3CCCN3C)nc3c2CCN(c2cccc4cccc(Cl)c24)C3)C[C@@H]1CC#N` has an IC50 of 367 nM (SW1463; ATP luminescence).
For `NC(=O)c1ccc(Oc2ccc(C(=O)C(Cl)Cl)cc2[N+](=O)[O-])cc1`, the inhibition was 97.2% (NCI-H1975; MTT; 2.5 µM).
With `C=CC(=O)Nc1cc(Nc2nccc(-c3cn(C)c4ccccc34)n2)c(OC)cc1N(C)CCN(C)C` the IC50 was 29500 nM (NCI-H1975; MTT; 72 h).
`C=CC(=O)NC1CCN(c2ncc3ncnc(Nc4ccc(Oc5ccc6c(c5)ncn6C)c(C)c4)c3n2)CC1` has an EC50 of 471 nM (NCI-H322).
`COc1cccc2c1C(=O)c1c(O)c3c(c(O)c1C2=O)C[C@@](O)(C(=O)CO)C[C@@H]3O[C@H]1C[C@H](N)[C@H](O)[C@H](C)O1` gave an IC50 of 60 nM (HEK293; MTT; 72 h).
`CC1(CN)CCN(c2cnc3c(Sc4ccncc4Cl)n[nH]c3n2)CC1` gave an IC50 of 6680 nM (NCI-H1975; 96 h).
The inhibition of `CC(=O)Nc1ccc(Oc2ccc(C(=O)C(Cl)Cl)cc2[N+](=O)[O-])cc1` is reported as 88.3% (NCI-H1975; MTT; 2.5 µM).
`CN(C)C/C=C/C(=O)Nc1cc2c(Nc3ccc(F)c(Cl)c3)ncnc2cc1O[C@H]1CCOC1` has an IC50 of 30500 nM (NCI-H1975; MTT; 72 h).
For `O=C(NO)c1ccc(CNc2nc3cccc(-c4ccc5c(c4)OCO5)n3n2)cc1`, the GI50 was 600 nM (NCI-H322M; SRB).
For `CC(C)Oc1ccc(S(=O)(=O)c2ccc(Oc3cc(OCC(N)=O)c(C(=O)C(Cl)Cl)cc3[N+](=O)[O-])cc2)cc1`, the IC50 was 1220 nM (HEK293; MTT; 72 h).
